Two molecules from ChEMBL document CHEMBL1671695, “Specificity of induction of the vanA and vanB operons in vancomycin-resistant enterococci by telavancin” (Antimicrob Agents Chemother, 2010) can be followed below.

The test system of experiment [1] is Enterococcus faecalis. The experiment can be described thus: Induction of VanX activity in Enterococcus faecalis ATCC 51299 expressing Van B gene at 0.3 times MIC by high-performance liquid chromatography. It counts as functional, organism-based.
In experiment [2] the test system is Enterococcus faecalis. The experiment can be described thus: Induction of VanX activity in Enterococcus faecalis ATCC 51575 expressing Van B gene at 0.3 times MIC by high-performance liquid chromatography. It counts as functional, organism-based.
The subject of experiment [3] is Enterococcus faecalis. The experiment can be described thus: Induction of VanA activity in vancomycin susceptible Enterococcus faecalis BM4110 harboring Van A gene assessed as UDP-MurNAc-tetrapeptide profile at 4 ug/ml […]. It counts as functional. The procedure, abridged: (§1)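 Ramoplanin (3 μg/ml) was then added for 15 min. Cytoplasmic precursors were extracted with 8% trichloroacetic acid (15 min, 4°C), desalted and run on HPLC. Each precursor is given as % of total late precursors (tetrapeptide, pentapeptide, pentadepsipeptide) from integrated peak areas.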

The subject of experiment [4] is Enterococcus faecium. The experiment can be described thus: Induction of VanA activity in Enterococcus faecium ATCC 51559 expressing Van A gene assessed as UDP-MurNAc-tetrapeptide profile at 4 ug/ml […]. It is filed as functional. In a few lines: (§2)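 Ramoplanin (3 μg/ml) was then added for 15 min. Cytoplasmic precursors were extracted with 8% TCA (15 min, 4°C), desalted and analysed by HPLC. Each precursor (tetrapeptide, pentapeptide, pentadepsipeptide) is expressed as a percentage of total late precursors from integrated peak areas.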

Experiment [5] relates to Enterococcus faecalis. Kind of experiment: Induction of VanA activity in vancomycin susceptible Enterococcus faecalis BM4110 assessed as UDP-MurNAc-pentapeptide profile at 0.1 ug/ml […]. It is filed as functional. The procedure, abridged:
as §2

In experiment [6] the test system is Enterococcus faecium. Kind of experiment: Induction of VanA activity in Enterococcus faecium ATCC 51559 expressing Van A gene assessed as UDP-MurNAc-pentapeptide profile at 4 ug/ml […]. It counts as functional. The procedure, abridged:
as §2

The subject of experiment [7] is Enterococcus faecalis. Kind of experiment: Induction of VanA activity in Enterococcus faecalis ATCC 51299 expressing Van B gene assessed as UDP-MurNAc-pentapeptide profile at 0.1 ug/ml […]. It counts as functional. The procedure, abridged:
as §2

Experiment [8] concerns Enterococcus faecalis. The experiment can be described thus: Induction of VanA activity in Enterococcus faecalis ATCC 51575 expressing Van B gene assessed as UDP-MurNAc-pentapeptide profile at 0.1 ug/ml […]. It is filed as functional.
Experiment [9] relates to Enterococcus faecalis. Kind of experiment: Induction of VanX activity in vancomycin susceptible Enterococcus faecalis BM4110 harboring Van A gene assessed as UDP-MurNAc-depsipeptide profile at 4 ug/ml […]. It is filed as functional. In a few lines: as §1
For experiment [10], the system named is Enterococcus faecium. Kind of experiment: Induction of VanX activity in Enterococcus faecium ATCC 51559 expressing Van A gene assessed as UDP-MurNAc-depsipeptide profile at 4 ug/ml […]. It counts as functional. The procedure, abridged: as §2
Experiment [11] concerns Enterococcus faecalis. Kind of experiment: Antimicrobial activity against streptomycin-resistant, vancomycin-susceptible Enterococcus faecalis BM4110 by broth microdilution method. It counts as functional. In a few lines: (§3)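 Broth microdilution MIC per CLSI-approved methods; strains maintained on tryptic soy agar with 5% sheep blood at 37°C.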
In experiment [12] the test system is Enterococcus faecalis. Kind of experiment: Antimicrobial activity against Enterococcus faecalis BM4110 expressing VanA and harboring transposon tn1546 by broth microdilution method. It counts as functional. In a few lines: as §3
Experiment [13] has as its system Enterococcus faecium. The experiment can be described thus: Antimicrobial activity against Enterococcus faecium ATCC 51559 by broth microdilution method. It is filed as functional. The procedure, abridged:
as §3

Experiment [14] concerns Enterococcus faecalis. The experiment can be described thus: Antimicrobial activity against Enterococcus faecalis ATCC 51299 by broth microdilution method. It is filed as functional. In a few lines:
as §3

Experiment [15] has as its system Enterococcus faecalis. Kind of experiment: Antimicrobial activity against Enterococcus faecalis ATCC 51575 by broth microdilution method. It is filed as functional. In a few lines: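 Strains were grown on TSA with 5% sheep blood at 37°C. MIC was determined by broth microdilution following CLSI methods.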
In experiment [16] the test system is Enterococcus faecalis. Kind of experiment: Induction of VanX activity in Enterococcus faecalis BM4110 expressing VanA and harboring transposon tn1546 at 0.4 times MIC by Western blotting relative to uninduced control. It is filed as functional. The procedure, abridged: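 Cells grown in BHI at 37°C with telavancin, harvested and treated with mutanolysin, then sonicated. Soluble extract (35 ng protein) was run on a 4–12% polyacrylamide gel and transferred to PVDF. Blot probed with affinity-purified polyclonal anti-VanX (1/5,000), then IRDye 800CW goat anti-rabbit IgG (1/10,000), with infrared fluorescence detection. VanX amount expressed relative to basal level without antibiotic.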

For experiment [17], the system named is Enterococcus faecalis. The experiment can be described thus: Induction of D,D-dipeptidase activity in Enterococcus faecalis BM4110 expressing VanA and harboring transposon tn1546 at 0.4 times MIC by Western blotting relative to uninduced control. It is filed as functional.
Experiment [18] concerns the target T1, D-alanyl-D-alanine dipeptidase (Enterococcus faecium, UniProt Q06241).
T1 sequence (Q06241 whole entry): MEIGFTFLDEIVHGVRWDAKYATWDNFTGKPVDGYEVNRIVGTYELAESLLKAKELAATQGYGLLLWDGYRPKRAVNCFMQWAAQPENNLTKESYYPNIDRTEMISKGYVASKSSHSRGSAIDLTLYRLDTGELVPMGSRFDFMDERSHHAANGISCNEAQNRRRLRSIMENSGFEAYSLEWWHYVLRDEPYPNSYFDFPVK
Kind of experiment: Inhibition of D,D-dipeptidase activity Van X in Enterococcus faecium ATCC 51559 using D-alanyl-(R)-phenylthioglycine substrate. The procedure, abridged: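 Continuous DTNB-coupled VanX assay on soluble extract (100 mM Tris pH 7.5, 412 nm, 22°C). d-Alanyl-(R)-phenylthioglycine was 0.125–0.75 mM and the phosphonamidate inhibitor N-[(1-aminoethyl)hydroxyphosphinyl]-d-alanine 25–324 μM. Ki came from fitting initial rates to a competitive inhibition model.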

For experiment [19], the system named is Enterococcus faecium. Kind of experiment: Induction of VanX activity in Enterococcus faecium ATCC 51559 expressing Van A gene by high-performance liquid chromatography. It is filed as functional, organism-based.
Experiment [20] concerns Enterococcus faecalis. The experiment can be described thus: Induction of VanX activity in Enterococcus faecalis BM4110 expressing Van A gene by high-performance liquid chromatography. It is filed as functional, organism-based.
Experiment [21] has as its system Enterococcus faecalis. Kind of experiment: Induction of VanX activity in Enterococcus faecalis ATCC 51299 expressing Van B gene by high-performance liquid chromatography. It is filed as functional, organism-based.
In experiment [22] the test system is Enterococcus faecalis. Kind of experiment: Induction of VanX activity in Enterococcus faecalis ATCC 51575 expressing Van B gene by high-performance liquid chromatography. It is filed as functional, organism-based.
Experiment [23] concerns Enterococcus faecalis. The experiment can be described thus: Induction of VanA activity in vancomycin susceptible Enterococcus faecalis BM4110 harboring Van A gene assessed as UDP-MurNAc-tetrapeptide profile at 64 ug/ml […]. It counts as functional. In a few lines:
as §1

For experiment [24], the system named is Enterococcus faecium. The experiment can be described thus: Induction of VanA activity in Enterococcus faecium ATCC 51559 expressing Van A gene assessed as UDP-MurNAc-tetrapeptide profile at 64 ug/ml […]. It counts as functional. In a few lines: as §1
In experiment [25] the test system is Enterococcus faecalis. The experiment can be described thus: Induction of VanA activity in Enterococcus faecalis ATCC 51299 expressing Van B gene assessed as UDP-MurNAc-tetrapeptide profile at 3 ug/ml […]. It is filed as functional. In a few lines:
as §1

For experiment [26], the system named is Enterococcus faecalis. The experiment can be described thus: Induction of VanA activity in Enterococcus faecalis ATCC 51575 expressing Van B gene assessed as UDP-MurNAc-tetrapeptide profile at 16 ug/ml […]. It is filed as functional. In a few lines:
as §1

Experiment [27] has as its system Enterococcus faecalis. The experiment can be described thus: Induction of VanA activity in vancomycin susceptible Enterococcus faecalis BM4110 assessed as UDP-MurNAc-pentapeptide profile at 1 ug/ml […]. It counts as functional. In a few lines:
as §1

Experiment [28] deals with Enterococcus faecalis. The experiment can be described thus: Induction of VanA activity in Enterococcus faecalis ATCC 51299 expressing Van B gene assessed as UDP-MurNAc-pentapeptide profile at 3 ug/ml […]. It counts as functional. In a few lines:
as §1

The test system of experiment [29] is Enterococcus faecalis. Kind of experiment: Induction of VanA activity in Enterococcus faecalis ATCC 51575 expressing Van B gene assessed as UDP-MurNAc-pentapeptide profile at 16 ug/ml […]. It is filed as functional. In a few lines:
as §1

Experiment [30] has as its system Enterococcus faecalis. Kind of experiment: Induction of VanX activity in vancomycin susceptible Enterococcus faecalis BM4110 harboring Van A gene assessed as UDP-MurNAc-depsipeptide profile at 64 ug/ml […]. It counts as functional. The procedure, abridged: as §1
Experiment [31] relates to Enterococcus faecium. Kind of experiment: Induction of VanX activity in Enterococcus faecium ATCC 51559 expressing Van A gene assessed as UDP-MurNAc-depsipeptide profile at 64 ug/ml […]. It is filed as functional. The procedure, abridged: as §1
Experiment [32] has as its system Enterococcus faecalis. Kind of experiment: Induction of VanX activity in Enterococcus faecalis ATCC 51299 expressing Van B gene assessed as UDP-MurNAc-depsipeptide profile at 3 ug/ml […]. It is filed as functional. The procedure, abridged:
as §1

The subject of experiment [33] is Enterococcus faecalis. Kind of experiment: Induction of VanX activity in Enterococcus faecalis ATCC 51575 expressing Van B gene assessed as UDP-MurNAc-depsipeptide profile at 16 ug/ml […]. It counts as functional. In a few lines:
as §1

Values after ≈ are worked out from the molar mass of the structure shown. Active and inactive are the calls of the source. No cut-off for these calls is given here.

Turning to `CCCCCCCCCCNCCN[C@@]1(C)C[C@H](O[C@H]2[C@H](Oc3c4cc5cc3Oc3ccc(cc3Cl)[C@@H](O)[C@@H](NC(=O)[C@@H](CC(C)C)NC)C(=O)N[C@@H](CC(N)=O)C(=O)N[C@H]5C(=O)N[C@H]3C(=O)N[C@H](C(=O)N[C@H](C(=O)O)c5cc(O)c(CNCP(=O)(O)O)c(O)c5-c5cc3ccc5O)[C@H](O)c3ccc(c(Cl)c3)O4)O[C@H](CO)[C@@H](O)[C@@H]2O)O[C@@H](C)[C@H]1O` [TELAVANCIN], the outcome in experiment [1] and in [2] was inactive. Further, the Activity in experiment [3] is reported as 26%; in [4], 40%; in [5] it was 100%; in experiment [6], 8%; in experiment [7], 100%; in experiment [8] it was 100%. Moreover, the Activity in [9] was 74%; in [10] it was 52%. Moreover, the MIC came to 1 µg/mL (≈ 0.57 µM) in [11]; 8 µg/mL (≈ 4.56 µM) in experiment [12]; 8 µg/mL (≈ 4.56 µM) in [13]; 1 µg/mL (≈ 0.57 µM) in experiment [14]; 0.5 µg/mL (≈ 0.285 µM) in experiment [15]. Moreover, the “fold change (FC)” value in experiment [16] turned out to be 4; in experiment [17] it was 6.
As to `CN[C@H](CC(C)C)C(=O)N[C@H]1C(=O)N[C@@H](CC(N)=O)C(=O)N[C@H]2C(=O)N[C@H]3C(=O)N[C@H](C(=O)N[C@H](C(=O)O)c4cc(O)cc(O)c4-c4cc3ccc4O)[C@H](O)c3ccc(c(Cl)c3)Oc3cc2cc(c3O[C@@H]2O[C@H](CO)[C@@H](O)[C@H](O)[C@H]2O[C@H]2C[C@](C)(N)[C@H](O)[C@H](C)O2)Oc2ccc(cc2Cl)[C@H]1O` [VANCOMYCIN], the affinity in experiment [18], expressed as Ki, was 62 µM. For the same molecule, the Activity result in experiment [19] is “Dose-dependent effect”; in [20], “Dose-dependent effect”; in experiment [23] it was 27%; in experiment [24], 41%; in [25] it was 6%; in experiment [26], 4%. Moreover, the Activity in experiment [27] amounted to 100%; in [28], 19%; in [29], 10%; in experiment [30], 73%; in experiment [31], 59%; in experiment [32], 75%. The Activity in [33] was determined as 86%. Moreover, the result in experiment [21] and in experiment [22] was Active. The MIC in experiment [11] stood at 2 µg/mL (≈ 1.38 µM); in [12], 1020 µg/mL (≈ 707 µM); in [14], 16 µg/mL (≈ 11 µM); in experiment [15], 256 µg/mL (≈ 177 µM).
